Source: article PMC4550695 (mBio, 2015)

Legend:
P. aeruginosa AmiC [1] = biological target: T1, P. aeruginosa AmiC (Pseudomonas aeruginosa, UniProt P27017); settings: ref [36]; cited from earlier work
[2] = endogenous, usual order; ref [52]; cited from earlier work
P. aeruginosa AmiC [3] = biological target: T1, P. aeruginosa AmiC; assay: Microscale thermophoresis binding to recombinant AmiC; settings: for affinity for / interaction with AmiC, in words: MST, pH 7.5, 25°C
Method in brief: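 His-tagged codon-optimised AmiC expressed in E. coli Rosetta2(DE3), purified by IMAC and gel filtration, RED-NHS labelled or unlabelled depending on ligand. AmiC at 50 nM final, mixed with 1:1 serial ligand dilutions in 50 mM Tris-HCl pH 7.5, 150 mM NaCl, 10 mM MgCl2, 0.05% Tween 20. After 5 min incubation, read at 25°C (laser 5/30/5 s); three independent pipettings; KD fitted by mass-action equation.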

P. aeruginosa MPAO1 = assay: Biofilm formation under static conditions, P. aeruginosa MPAO1; type: cell-based, Pseudomonas aeruginosa; settings: isatin 10^−5 M alone, 24 h
Method in brief: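 Uses a GFP-plasmid (pSMC2.1) strain; overnight preculture at 37°C diluted into LB with 400 µg/ml kanamycin. Test compound added at 2 h of subculture from DMSO/water (5/95) stock, final DMSO under 0.2%, DMSO-matched controls. After 3 h more, cells pelleted, resuspended in 0.9% NaCl at OD600 0.1, 2 h static attachment on glass slides, then LB 24 h static at 37°C. PBS-rinsed, heat fixed, CLSM/COMSTAT.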

Caenorhabditis elegans = settings: ref [16]; cited from earlier work
NPR-C receptor = settings: mammalian cells; ref [25]; cited from earlier work
PA14 ΔamiC strain = assay: Biofilm formation under dynamic conditions, PA14 ΔamiC strain; type: cell-based, Pseudomonas aeruginosa; settings: BNP 10^−7 M, 24 h, P < 0.05, eight samples from three experiments
NPR-A receptor = settings: mammalian cells; ref [25]; cited from earlier work
P. aeruginosa cAMP = settings: ref [17]; cited from earlier work
P. aeruginosa PA14 = assay: Biofilm formation under dynamic conditions, P. aeruginosa PA14 wild type; type: cell-based, Pseudomonas aeruginosa; settings: 24 h
[4] = tested on: ami operon of P. aeruginosa; assay: qRT-PCR of ami operon mRNA; type: cell-based, Pseudomonas aeruginosa; settings: BNP 10^−6 M; data not shown
[5] = tested on: membrane of P. aeruginosa; settings: inducing increased virulence; ref [14]; cited from earlier work

T1 sequence (P27017 whole entry): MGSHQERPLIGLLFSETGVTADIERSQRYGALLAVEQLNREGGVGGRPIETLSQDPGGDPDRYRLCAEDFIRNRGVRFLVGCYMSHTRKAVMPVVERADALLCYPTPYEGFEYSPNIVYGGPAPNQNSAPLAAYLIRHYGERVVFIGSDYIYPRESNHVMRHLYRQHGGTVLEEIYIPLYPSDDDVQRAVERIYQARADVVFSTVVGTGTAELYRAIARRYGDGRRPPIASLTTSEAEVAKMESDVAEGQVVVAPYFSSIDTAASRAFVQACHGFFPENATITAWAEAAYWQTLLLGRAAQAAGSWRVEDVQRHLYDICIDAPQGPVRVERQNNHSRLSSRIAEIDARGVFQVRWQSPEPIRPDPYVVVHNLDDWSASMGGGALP

In the case of `CC(N)=O` [acetamide], the “effect of acetamide on ami operon transcription via AmiC” value (P. aeruginosa AmiC [1]) is listed as “triggering the transcription of the whole ami operon”.

In the case of `O=C1Nc2ccccc2C1=O` [isatin, indole-2,3-dione], the “normal blood isatin concentration” value [2] is given as 0.3 to 1.3 µM, the Kd (P. aeruginosa AmiC [3]) is given as 600 ± 200 µM and the “effect of isatin alone on organization of the biofilm” value (P. aeruginosa MPAO1) is given as “more irregular, with the presence of large water channels”. The “effect of isatin alone on biomass and thickness of the biofilm” value (P. aeruginosa MPAO1; two independent experiments) was “limited and nonsignificant increase”.

In the case of brain natriuretic peptide [BNP], the “effect on P. aeruginosa virulence for Caenorhabditis elegans” value (Caenorhabditis elegans) is listed as “without effect”, the “affinity for NPR-C” value (NPR-C receptor) is listed as “weak affinity” and the “change of biofilm formation in ΔamiC mutant” value (PA14 ΔamiC strain) is listed as −70.8% ± 12.1%. For the same molecule, the “affinity for / interaction with AmiC, in words” value (P. aeruginosa AmiC [3]) was “no affinity for AmiC”, the “affinity for NPR-A” value (NPR-A receptor) was “strongly binds” and the “intrabacterial cAMP” value (P. aeruginosa cAMP) was “did not modify intrabacterial cAMP levels”. The “change of biofilm average thickness” value (P. aeruginosa PA14; 10^−6 M, PA14, dynamic (flow cell), LB, 37°C, vs control, P < 0.001) was −76.0 ± 4.8%, the “change of biofilm volume” value (P. aeruginosa PA14; 10^−6 M, PA14, dynamic (flow cell), LB, 37°C, vs control, P < 0.001, CNP: ten samples from six experiments, BNP: six samples from two experiments) was −80.3% ± 4.4% and the “number and mean size of mushroom-like structures in the biofilm” value (P. aeruginosa PA14; 10^−6 M, PA14, dynamic, confocal microscopy) was “reduction of the number and mean size of mushroom-like structures”. The “change of biofilm formation” value (P. aeruginosa PA14; BNP 10^−7 M, PA14 wild type, dynamic, P < 0.001, nine samples from three experiments) was −75.1% ± 9.9% and the “whole ami operon transcriptional activity” value [4] was “no significant effect”.

In the case of dynorphin, the “crossing of the membrane of P. aeruginosa” value [5] is listed as “able to freely cross the membrane”.

B1: osteocrin: specific NPR-C agonist, synthesized by J. Leprince (peptide, UniProt P61366 28-133, looked up)
Osteocrin: VDVTTTEAFDSGVIDVQSTPTVREEKSATDLTAKLLLLDELVSLENDVIETKKKRSFSGFGSPLDRLSAGSVDHKGKQRKVVDHPKRRFGIPMDRIGRNRLSNSRG
modifications: Osteocrin
For B1, the “affinity for / interaction with AmiC, in words” value (P. aeruginosa AmiC [3]) was “very strong interaction”.
